Source: ChEMBL document CHEMBL1681760, “Further SAR study on 11-O-substituted aporphine analogues: identification of highly potent dopamine D3 receptor ligands” (Bioorg Med Chem, 2011)

Assays:
D(3) dopamine receptor = D(3) dopamine receptor (Homo sapiens, UniProt P35462); test: Displacement of [3H]spiperone from dopamine D3 receptor expressed in human HEK293 cells by liquid scintillation counter; format: cell-based
Outline: (§1)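 Stably transfected HEK293 membranes, 15 µg per tube, in duplicate. Competed against [3H]spiperone with increasing compound concentrations from 1 nM. Buffer 50 mM Tris, 4 mM MgCl2, pH 7.4; 30 °C for 50 min. Unlabelled spiperone defined nonspecific binding. Stopped by rapid GF/B filtration and washing with cold 50 mM Tris/5 mM EDTA.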

D(2) dopamine receptor [1] = biological target: T1, D(2) dopamine receptor (Homo sapiens, UniProt P14416); test: Displacement of [3H]spiperone from dopamine D2 receptor expressed in human HEK293 cells by liquid scintillation counter; format: cell-based; outline: as §1
D(1A) dopamine receptor [2] = biological target: T2, D(1A) dopamine receptor (Homo sapiens, UniProt P21728); test: Displacement of [3H]SCH23390 from dopamine D1 receptor expressed in human HEK293 cells at 10 uM by liquid scintillation counter; format: cell-based
D(1A) dopamine receptor [3] = biological target: T2, D(1A) dopamine receptor; test: Displacement of [3H]SCH23390 from dopamine D1 receptor expressed in human HEK293 cells by liquid scintillation counter; format: cell-based
Outline: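 Membranes from stably transfected HEK293 cells, 15 µg per tube, in duplicate. Incubated with [3H]SCH23390 and increasing compound concentrations from 1 nM. Buffer 50 mM Tris, 4 mM MgCl2, pH 7.4; 50 min at 30 °C. Nonspecific binding with unlabelled SCH23390. Reaction started by adding membranes and stopped by GF/B filtration.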

D(2) dopamine receptor [4] = biological target: T1, D(2) dopamine receptor; test: Displacement of [3H]spiperone from dopamine D2 receptor expressed in human HEK293 cells at 10 uM by liquid scintillation counter; format: cell-based
[5] = Selectivity ratio of Ki for 5-HT2A receptor to Ki for 5-HT1A receptor
[6] = biological target: 5-hydroxytryptamine receptor 2A (Homo sapiens, UniProt P28223); test: Displacement of [3H]Ketanserin from 5-HT2A receptor expressed in CHO cells by liquid scintillation counter; format: cell-based
Outline: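 Duplicate incubations of CHO membranes (15 µg per tube) with [3H]Ketanserin and a rising compound series starting at 1 nM. Run in 50 mM Tris, 4 mM MgCl2, pH 7.4, at 30 °C for 50 min. Unlabelled ketanserin gave nonspecific binding. Bound counts retained on GF/B filters after cold-buffer washing.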

[7] = Selectivity ratio of Ki for 5-HT1A receptor to Ki for dopamine D3 receptor
[8] = biological target: T3, 5-hydroxytryptamine receptor 1A (Homo sapiens, UniProt P08908); test: Displacement of [3H]8-OH-DPAT from 5-HT1A receptor expressed in CHO cells by liquid scintillation counter; format: cell-based
T3 sequence (P08908 whole entry): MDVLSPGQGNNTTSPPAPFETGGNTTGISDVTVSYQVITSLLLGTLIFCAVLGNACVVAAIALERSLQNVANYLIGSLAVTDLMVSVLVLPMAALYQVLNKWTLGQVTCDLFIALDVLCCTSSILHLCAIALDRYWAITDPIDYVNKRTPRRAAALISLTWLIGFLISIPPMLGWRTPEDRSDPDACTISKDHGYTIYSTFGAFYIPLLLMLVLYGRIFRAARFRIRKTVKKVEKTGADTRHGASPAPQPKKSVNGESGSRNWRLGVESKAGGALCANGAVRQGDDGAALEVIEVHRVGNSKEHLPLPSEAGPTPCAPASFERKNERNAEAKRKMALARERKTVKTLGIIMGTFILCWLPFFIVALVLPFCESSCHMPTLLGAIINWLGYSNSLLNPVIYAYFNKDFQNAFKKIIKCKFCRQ
Outline: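 CHO cell membrane homogenates, 15 µg per tube, in duplicate tubes. Test compound at increasing concentrations from 1 nM with 0.7 nM [3H]8-OH-DPAT. Buffer 50 mM Tris, 4 mM MgCl2, pH 7.4. Incubated 50 min at 30 °C. Nonspecific binding defined with WAY100635. Stopped by GF/B filtration and cold Tris/EDTA wash.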

T2 sequence (P21728 whole entry): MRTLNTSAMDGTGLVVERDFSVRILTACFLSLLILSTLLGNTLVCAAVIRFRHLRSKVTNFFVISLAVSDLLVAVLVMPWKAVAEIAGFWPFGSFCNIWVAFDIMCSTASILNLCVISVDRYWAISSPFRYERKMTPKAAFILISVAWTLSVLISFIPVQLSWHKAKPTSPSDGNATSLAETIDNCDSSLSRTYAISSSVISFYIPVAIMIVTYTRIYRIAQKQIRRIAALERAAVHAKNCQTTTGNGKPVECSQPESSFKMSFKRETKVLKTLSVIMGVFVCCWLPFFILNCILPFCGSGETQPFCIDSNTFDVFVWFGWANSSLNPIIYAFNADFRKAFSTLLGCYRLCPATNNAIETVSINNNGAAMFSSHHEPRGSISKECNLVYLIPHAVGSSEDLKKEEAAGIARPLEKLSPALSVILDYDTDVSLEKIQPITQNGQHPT
D(3) dopamine receptor, sequence (P35462 whole entry): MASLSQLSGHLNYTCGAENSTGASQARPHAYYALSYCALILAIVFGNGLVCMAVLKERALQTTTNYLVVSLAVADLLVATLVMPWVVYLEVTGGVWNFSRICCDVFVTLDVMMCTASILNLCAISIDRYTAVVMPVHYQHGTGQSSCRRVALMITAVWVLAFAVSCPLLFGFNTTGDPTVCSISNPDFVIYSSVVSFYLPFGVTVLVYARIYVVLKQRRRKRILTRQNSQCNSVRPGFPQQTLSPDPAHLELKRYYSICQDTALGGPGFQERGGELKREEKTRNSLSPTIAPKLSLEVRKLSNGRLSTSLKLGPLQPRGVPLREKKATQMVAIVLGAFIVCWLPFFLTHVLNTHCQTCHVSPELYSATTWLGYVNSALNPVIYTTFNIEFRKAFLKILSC
5-hydroxytryptamine receptor 2A, sequence (P28223 whole entry): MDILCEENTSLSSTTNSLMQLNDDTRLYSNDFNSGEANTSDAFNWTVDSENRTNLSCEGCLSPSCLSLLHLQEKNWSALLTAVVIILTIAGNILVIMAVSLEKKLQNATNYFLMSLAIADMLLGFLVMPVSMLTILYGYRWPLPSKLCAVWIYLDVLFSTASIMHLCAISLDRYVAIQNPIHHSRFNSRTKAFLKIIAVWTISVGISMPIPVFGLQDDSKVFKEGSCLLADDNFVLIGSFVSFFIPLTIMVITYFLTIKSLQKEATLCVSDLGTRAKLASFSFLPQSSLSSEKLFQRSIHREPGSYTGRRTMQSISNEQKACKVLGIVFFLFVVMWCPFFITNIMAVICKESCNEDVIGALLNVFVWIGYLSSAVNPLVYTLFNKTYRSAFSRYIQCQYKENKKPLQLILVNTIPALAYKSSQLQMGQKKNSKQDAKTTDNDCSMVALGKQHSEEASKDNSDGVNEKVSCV
T1 sequence (P14416 whole entry): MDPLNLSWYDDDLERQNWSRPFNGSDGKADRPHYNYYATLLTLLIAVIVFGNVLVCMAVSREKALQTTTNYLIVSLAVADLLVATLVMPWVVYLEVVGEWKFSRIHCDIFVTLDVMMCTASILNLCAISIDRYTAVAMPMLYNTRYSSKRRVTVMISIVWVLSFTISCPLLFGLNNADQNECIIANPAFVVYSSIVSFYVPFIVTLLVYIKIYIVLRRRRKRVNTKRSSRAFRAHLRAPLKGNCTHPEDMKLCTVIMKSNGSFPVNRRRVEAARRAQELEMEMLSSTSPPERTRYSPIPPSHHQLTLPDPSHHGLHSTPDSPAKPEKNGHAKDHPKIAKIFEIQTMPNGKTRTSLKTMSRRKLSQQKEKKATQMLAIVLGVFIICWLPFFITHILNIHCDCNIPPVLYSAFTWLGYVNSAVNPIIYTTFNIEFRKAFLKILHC

Compound | Ki (D(3) dopamine receptor) [nM] | Ki (D(2) dopamine receptor [1]) [nM] | inhibition (D(1A) dopamine receptor [2]) [%] | Ki (D(1A) dopamine receptor [3]) [nM] | inhibition (D(2) dopamine receptor [4]) [%] | Ratio [5] | Ki [6] [nM] | Ratio [7] | Ki [8] [nM]
CCCN1CCc2cccc3c2[C@@H]1Cc1cccc(OCc2cn(CCCCN4CCN(c5ccccc5OC)CC4)nn2)c1-3 | 8 | 293 | 66 |  |  |  |  |  | 
CCCN1CCc2cccc3c2[C@@H]1Cc1cccc(OCCCn2cc(CCN4CCN(c5ccccc5OC)CC4)nn2)c1-3 | 1.82 | 600 | 68 |  |  |  |  |  | 
CCCN1CCc2cccc3c2[C@H]1Cc1cccc(OCCCn2cc(CCN4CCN(c5ccccc5OC)CC4)nn2)c1-3 | 7.7 | 770 | 54 |  |  |  |  |  | 
CCCN1CCc2cccc3c2[C@@H]1Cc1cccc(OCCCCN2CCN(c4ccccc4OC)CC2)c1-3 | 189 | 174 |  | 1170 |  |  |  |  | 
C#CCOc1cccc2c1-c1cccc3c1C(C2)N(CCC)CC3 (racemic) | 2400 |  |  |  | 28 |  |  |  | 
CCCN1CCc2cccc3c2C1Cc1cccc(OCc2cn(CCCN4CCN(c5cccc(Cl)c5Cl)CC4)nn2)c1-3 (racemic) | 35 |  |  | 2010 | 40.5 |  |  |  | 
CCCN1CCc2cccc3c2C1Cc1cccc(OCc2cn(CCCCN4CCN(c5ccccc5OC)CC4)nn2)c1-3 (racemic) | 2.67 | 661 |  | 2700 |  | 18 | 174 | 3.6 | 9.68
CCCN1CCc2cccc3c2C1Cc1cccc(OCCCn2cc(CCN4CCN(c5ccccc5OC)CC4)nn2)c1-3 (racemic) | 1.14 | 7380 | 64 |  |  | 32 | 245 | 6.6 | 7.59
CCCN1CCc2cccc3c2C1Cc1cccc(OCCCN(CCCN2CCN(c4ccccc4OC)CC2)S(C)(=O)=O)c1-3 (racemic) | 102 | 399 |  | 910 |  |  |  |  | 

More lines, now with the values ahead:

Ki (D(3) dopamine receptor) [nM] | Ki (D(2) dopamine receptor [1]) [nM] | inhibition (D(1A) dopamine receptor [2]) [%] | Ki (D(1A) dopamine receptor [3]) [nM] | inhibition (D(2) dopamine receptor [4]) [%] | Ratio [5] | Ki [6] [nM] | Ratio [7] | Ki [8] [nM] | Compound
9.18 | 616 |  | 1600 |  |  |  |  |  | CCCN1CCc2cccc3c2[C@H]1Cc1cccc(OCc2cn(CCCCN4CCN(c5ccccc5OC)CC4)nn2)c1-3
23.4 | 141 |  | 1310 |  |  |  |  |  | CCCN1CCc2cccc3c2[C@H]1Cc1cccc(OCCCCN2CCN(c4ccccc4OC)CC2)c1-3
21 | 1200 | 67 |  |  |  |  |  |  | CCCN1CCc2cccc3c2C1Cc1cccc(OCc2cn(CCCN4CCN(c5ccccc5OC)CC4)nn2)c1-3 (racemic)
191 |  | 63 |  | 6 |  |  |  |  | CCCN1CCc2cccc3c2C1Cc1cccc(OCc2cn(CCCN4CCN(c5ccccc5)CC4)nn2)c1-3 (racemic)
539 |  | 32 |  | 13 |  |  |  |  | CCCN1CCc2cccc3c2C1Cc1cccc(OCc2cn(CCCN4CCN(c5ncccn5)CC4)nn2)c1-3 (racemic)
44 |  | 35 |  | 19 |  |  |  |  | CCCN1CCc2cccc3c2C1Cc1cccc(OCc2cn(CCN4CCN(c5ccccc5OC)CC4)nn2)c1-3 (racemic)
8.14 | 206 |  | 1900 |  |  |  |  |  | CCCN1CCc2cccc3c2C1Cc1cccc(OCCCn2cc(CCCCN4CCN(c5ccccc5OC)CC4)nn2)c1-3 (racemic)
8.16 |  | 14 |  | 18 |  |  |  |  | CCCN1CCc2cccc3c2C1Cc1cccc(OCCCn2cc(CCCN4CCN(c5ccccc5OC)CC4)nn2)c1-3 (racemic)
281 |  | 42 |  | 51 |  |  |  |  | CCCN1CCc2cccc3c2C1Cc1cccc(OCCCn2cc(CN4CCN(c5ccccc5OC)CC4)nn2)c1-3 (racemic)
4510 |  | 44 |  | 9 |  |  |  |  | CCCN1CCc2cccc3c2C1Cc1cccc(OCCCNCCCO)c1-3 (racemic)
19.9 | 88 |  | 735 |  |  | 100000 |  | 58 | CCCN1CCc2cccc3c2C1Cc1cccc(OCCCCN2CCN(c4ccccc4OC)CC2)c1-3 (racemic)
